Assay results published in the array DNA melting data of Ke et al. (doi:10.1101/2024.01.08.574731).

Columns and labels:
[1] = folding enthalpy; higher = less favourable; fluorescence melt of hairpins on a sequencing array, two-state fit; settings: sodium 0.088 M
Method in brief: (§1)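 Cy3 fluorescence of library hairpins on a sequenced MiSeq flow cell, with annealed Cy3 and quencher oligos, was imaged in 50 mM Na-HEPES pH 8.0, 25 mM NaCl in 2.5 °C steps up to 60 °C. Signals were normalised to pre-quench Cy3 and to control variants. Melting temperature and folding enthalpy came from bootstrapped two-state fits, inverse-variance combined over four replicates. Fitted temperatures were raised by 9.35 °C to match UV melts.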

[2] = melting temperature; fluorescence melt of hairpins on a sequencing array, two-state fit, raised by 9.35 °C to match UV melts; settings: sodium 0.088 M
Method in brief: as §1

Row | Sequence | folding enthalpy [1] | Tm [2]
1 | GATCTGTTGTCAGATC ((((((....)))))) | -37.1 kcal/mol | 50.9 °C
2 | GATCTGTTTTCAGATC ((((((....)))))) | -49.9 kcal/mol | 51.4 °C
3 | GATCTTAAATAAGATC ((((((....)))))) | -31.9 kcal/mol | 38.5 °C
4 | GATCTTAACAAGATC ((((((...)))))) | -31.9 kcal/mol | 45.6 °C
5 | GATCTTAAGAAAGATC ((((((....)))))) | -22.1 kcal/mol | 36 °C
6 | GATCTTAAGAAGATC ((((((...)))))) | -25.5 kcal/mol | 40.5 °C
7 | GATCTTACAAAAGATC ((((((....)))))) | -26.4 kcal/mol | 39.6 °C
8 | GATCTTACAAAGATC ((((((...)))))) | -32.2 kcal/mol | 44.4 °C
9 | GATCTTACGTAAGATC ((((((....)))))) | -63 kcal/mol | 48.3 °C
10 | GATCTTACTAAAGATC ((((((....)))))) | -33 kcal/mol | 43 °C
11 | GATCTTAGAAAGATC ((((((...)))))) | -31.3 kcal/mol | 41.5 °C
12 | GATCTTAGAGAAGATC ((((((....)))))) | -21.1 kcal/mol | 37.7 °C
13 | GATCTTAGCAAGATC ((((((...)))))) | -31.9 kcal/mol | 46.2 °C
14 | GATCTTAGCGAAGATC ((((((....)))))) | -31.2 kcal/mol | 43.4 °C
15 | GATCTTAGGGAAGATC ((((((....)))))) | -26.3 kcal/mol | 41.5 °C
16 | GATCTTATAAAAGATC ((((((....)))))) | -25.5 kcal/mol | 40 °C
17 | GATCTTATGTAAGATC ((((((....)))))) | -36.6 kcal/mol | 45.2 °C
18 | GATCTTATTGAAGATC ((((((....)))))) | -31.5 kcal/mol | 41.8 °C
19 | GATCTTCAAAAAGATC ((((((....)))))) | -27.3 kcal/mol | 40.4 °C
20 | GATCTTCAAAAGATC ((((((...)))))) | -19.2 kcal/mol | 41 °C
21 | GATCTTCACCAAGATC ((((((....)))))) | -35.5 kcal/mol | 41.9 °C
22 | GATCTTCATAAAGATC ((((((....)))))) | -35.6 kcal/mol | 43.5 °C
23 | GATCTTCCGAAAGATC ((((((....)))))) | -29.7 kcal/mol | 43.2 °C
24 | GATCTTCCGCAAGATC ((((((....)))))) | -35.4 kcal/mol | 42.5 °C

Row | Sequence | folding enthalpy [1] | Tm [2]
25 | GATCTTCCGTAAGATC ((((((....)))))) | -29.8 kcal/mol | 43.8 °C
26 | GATCTTCCTCAAGATC ((((((....)))))) | -30.1 kcal/mol | 42 °C
27 | GATCTTCGAAAAGATC ((((((....)))))) | -24.9 kcal/mol | 40.5 °C
28 | GATCTTCGCAAAGATC ((((((....)))))) | -28.3 kcal/mol | 45.5 °C
29 | GATCTTCGCAAGATC ((((((...)))))) | -33.7 kcal/mol | 45.4 °C
30 | GATCTTCGTAAAGATC ((((((....)))))) | -40.8 kcal/mol | 44.9 °C
31 | GATCTTCTAGAAGATC ((((((....)))))) | -40.9 kcal/mol | 49.6 °C
32 | GATCTTCTGAAAGATC ((((((....)))))) | -25.4 kcal/mol | 42.1 °C
33 | GATCTTCTGCAAGATC ((((((....)))))) | -22 kcal/mol | 42.9 °C
34 | GATCTTGAGAAAGATC ((((((....)))))) | -32.1 kcal/mol | 45.9 °C
35 | GATCTTGATCAAGATC ((((((....)))))) | -40.9 kcal/mol | 49.7 °C
36 | GATCTTGGAAAGATC ((((((...)))))) | -34.5 kcal/mol | 51.9 °C
37 | GATCTTGGACAAGATC ((((((....)))))) | -41.8 kcal/mol | 50.8 °C
38 | GATCTTGGCTAAGATC ((((((....)))))) | -45.1 kcal/mol | 48.2 °C
39 | GATCTTGGGTAAGATC ((((((....)))))) | -27.6 kcal/mol | 43.2 °C
40 | GATCTTTACAAGATC ((((((...)))))) | -33.2 kcal/mol | 46.4 °C
41 | GATCTTTACCAAGATC ((((((....)))))) | -29.9 kcal/mol | 42 °C
42 | GATCTTTCCAAAGATC ((((((....)))))) | -32.9 kcal/mol | 47.3 °C
43 | GATCTTTCGCAAGATC ((((((....)))))) | -32.4 kcal/mol | 43.5 °C
44 | GATCTTTGAAAAGATC ((((((....)))))) | -29.4 kcal/mol | 42.2 °C
45 | GATCTTTGAGAAGATC ((((((....)))))) | -31.6 kcal/mol | 46 °C
46 | GATCTTTGCAAGATC ((((((...)))))) | -34.7 kcal/mol | 46.4 °C
47 | GATCTTTGGCAAGATC ((((((....)))))) | -29 kcal/mol | 40 °C
48 | GATCTTTGGGAAGATC ((((((....)))))) | -34.1 kcal/mol | 45.6 °C

Row | Sequence | folding enthalpy [1] | Tm [2]
49 | GATCTTTGTAAAGATC ((((((....)))))) | -34.3 kcal/mol | 47.5 °C
50 | GATCTTTGTAAGATC ((((((...)))))) | -28.8 kcal/mol | 45.5 °C
51 | GATCTTTTCAAAGATC ((((((....)))))) | -43.6 kcal/mol | 48.7 °C
52 | GATCTTTTGCAAGATC ((((((....)))))) | -34.8 kcal/mol | 42.8 °C
53 | GATCTTTTTAAAGATC ((((((....)))))) | -41.4 kcal/mol | 49.6 °C
54 | GATCTTTTTAAGATC ((((((...)))))) | -32.2 kcal/mol | 47.1 °C
55 | GATCTTTTTGAAGATC ((((((....)))))) | -34.5 kcal/mol | 46.1 °C
56 | GATGACCCGAAAGGGATC (((..(((....)))))) | -11.7 kcal/mol | 33.2 °C
57 | GATGACGAAAGTCAGATC ((((((....)))..))) | -17.8 kcal/mol | 52.1 °C
58 | GATGACGAAAGTCCGATC ((((((....)))..))) | -12.8 kcal/mol | 26.8 °C
59 | GATGACGAAAGTCTATC ((((((....))).))) | -16.4 kcal/mol | 39 °C
60 | GATGACGGAAACGTCATC (((((((....))))))) | -37.1 kcal/mol | 67.5 °C
61 | GATGAGCCGAAAGGCATC (((..(((....)))))) | -10.2 kcal/mol | 33.5 °C
62 | GATGAGCGAAAGCTATC (((.(((....)))))) | -14.7 kcal/mol | 35.1 °C
63 | GATGAGGCGAAAGCCATC (((..(((....)))))) | -13.1 kcal/mol | 36.3 °C
64 | GATGAGGGAAACCTTGTC ((..(((....)))..)) | -15.3 kcal/mol | 28.1 °C
65 | GATGATACGAAAGTAATC (((..(((....)))))) | -16.5 kcal/mol | 27.5 °C
66 | GATGATGGAAACATTATC (((.(((....))).))) | -30.4 kcal/mol | 35.5 °C
67 | GATGATGGAAACATTGTC ((..(((....)))..)) | -27.9 kcal/mol | 28.8 °C
68 | GATGATGGAAACGTCATC (((((.(....).))))) | -29.8 kcal/mol | 46.7 °C
69 | GATGCACGAAAGTGGATC (((.(((....))).))) | -37.5 kcal/mol | 54.9 °C
70 | GATGCCACGAAAGTGATC (((..(((....)))))) | -9.92 kcal/mol | 20.2 °C
71 | GATGCCCCGAAAGGGATC (((..(((....)))))) | -10.3 kcal/mol | 32.5 °C
72 | GATGCCGAAAGGCAATC ((((((....))).))) | -13.8 kcal/mol | 53 °C

Row | Sequence | folding enthalpy [1] | Tm [2]
73 | GATGCCGAAAGGCCAATC ((((((....)))..))) | -8.85 kcal/mol | 29.4 °C
74 | GATGCGCGAAAGCGTATC (((.(((....))).))) | -27.8 kcal/mol | 63 °C
75 | GATGCGGAAACGCATC ((((((....)))))) | -31.3 kcal/mol | 68.2 °C
76 | GATGCGGCGAAAGCCATC (((..(((....)))))) | -11.6 kcal/mol | 29.2 °C
77 | GATGCGGGAAACTGCATC (((((.(....).))))) | -42.6 kcal/mol | 54.7 °C
78 | GATGCTGCGAAAGCAATC (((..(((....)))))) | -9.87 kcal/mol | 29.3 °C
79 | GATGCTGGAAACAACATC ((((.((....)).)))) | -31.4 kcal/mol | 36.2 °C
80 | GATGCTGGAAACAGTATC (((.(((....))).))) | -33.8 kcal/mol | 47 °C
81 | GATGCTGGAAACGGTATC (((.(.(....).).))) | -22.8 kcal/mol | 31.2 °C
82 | GATGGACGAAAGTCATC (((.(((....)))))) | -17.9 kcal/mol | 45.7 °C
83 | GATGGAGCGAAAGCTATC (((..(((....)))))) | -10.5 kcal/mol | 30.2 °C
84 | GATGGCGAAAGCCGTATC ((((((....)))..))) | -6.56 kcal/mol | 43.8 °C
85 | GATGGCGAAAGCCTGATC ((((((....)))..))) | -11 kcal/mol | 33.6 °C
86 | GATGGCGGAAACACCACC (.(((.(....).))).) | -14.8 kcal/mol | 30.2 °C
87 | GATGGCGGAAACGCCGTC ((.((((....)))).)) | -21.4 kcal/mol | 58.3 °C
88 | GATGGCGGAAACGCTGTC ((..(((....)))..)) | -17.1 kcal/mol | 44 °C
89 | GATGGCGGAAACGTCATC ((((.((....)).)))) | -43.7 kcal/mol | 55.3 °C
90 | GATGGGCCGAAAGGCATC (((..(((....)))))) | -9.87 kcal/mol | 34.8 °C
91 | GATGGGGGAAACCCCGTC ((.((((....)))).)) | -24.7 kcal/mol | 52.7 °C
92 | GATGGGGGAAACCCTGTC ((..(((....)))..)) | -22.5 kcal/mol | 33.2 °C
93 | GATGGTGGAAACACCATC (((((((....))))))) | -39.4 kcal/mol | 65.1 °C
94 | GATGTACGAAAGTAGATC (((.(((....))).))) | -30.5 kcal/mol | 44 °C
